Reference: ChEMBL document CHEMBL1139436, “Quantitative structure-activity relationship of sesquiterpene lactones as inhibitors of the transcription factor NF-kappaB” (J Med Chem, 2004)

Columns and labels:
[1] = biological target: T1, Nuclear factor NF-kappa-B complex (Homo sapiens) (UniProt Q00653+P19838+Q04206); experiment: (§1) Concentration required for complete inhibition of Nuclear factor kappa B DNA binding; assay type: protein-complex assay; design: unit not given here
Procedure, shortened: (§2)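 Jurkat T cells (RPMI 1640, 10% FCS, penicillin/streptomycin) pretreated 1 h with sesquiterpene lactone, first at 10, 20, 50, 100 μM, then 1–5 μM or 200–300 μM as needed. Stimulated 1 h with 200 U/mL TNF-α. Total extracts (Totex high-salt buffer) analysed by EMSA with ³²P-labeled NF-κB oligonucleotide, 25 min at room temperature. IC100 is the lowest tested level fully blocking binding; intermediate values assigned the higher level. Each experiment reproduced at least once.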

[2] = biological target: T1, Nuclear factor NF-kappa-B complex (Homo sapiens); experiment: as §1; assay type: protein-complex assay; procedure, shortened: as §2

T1 sequence (P19838 whole entry, looked up): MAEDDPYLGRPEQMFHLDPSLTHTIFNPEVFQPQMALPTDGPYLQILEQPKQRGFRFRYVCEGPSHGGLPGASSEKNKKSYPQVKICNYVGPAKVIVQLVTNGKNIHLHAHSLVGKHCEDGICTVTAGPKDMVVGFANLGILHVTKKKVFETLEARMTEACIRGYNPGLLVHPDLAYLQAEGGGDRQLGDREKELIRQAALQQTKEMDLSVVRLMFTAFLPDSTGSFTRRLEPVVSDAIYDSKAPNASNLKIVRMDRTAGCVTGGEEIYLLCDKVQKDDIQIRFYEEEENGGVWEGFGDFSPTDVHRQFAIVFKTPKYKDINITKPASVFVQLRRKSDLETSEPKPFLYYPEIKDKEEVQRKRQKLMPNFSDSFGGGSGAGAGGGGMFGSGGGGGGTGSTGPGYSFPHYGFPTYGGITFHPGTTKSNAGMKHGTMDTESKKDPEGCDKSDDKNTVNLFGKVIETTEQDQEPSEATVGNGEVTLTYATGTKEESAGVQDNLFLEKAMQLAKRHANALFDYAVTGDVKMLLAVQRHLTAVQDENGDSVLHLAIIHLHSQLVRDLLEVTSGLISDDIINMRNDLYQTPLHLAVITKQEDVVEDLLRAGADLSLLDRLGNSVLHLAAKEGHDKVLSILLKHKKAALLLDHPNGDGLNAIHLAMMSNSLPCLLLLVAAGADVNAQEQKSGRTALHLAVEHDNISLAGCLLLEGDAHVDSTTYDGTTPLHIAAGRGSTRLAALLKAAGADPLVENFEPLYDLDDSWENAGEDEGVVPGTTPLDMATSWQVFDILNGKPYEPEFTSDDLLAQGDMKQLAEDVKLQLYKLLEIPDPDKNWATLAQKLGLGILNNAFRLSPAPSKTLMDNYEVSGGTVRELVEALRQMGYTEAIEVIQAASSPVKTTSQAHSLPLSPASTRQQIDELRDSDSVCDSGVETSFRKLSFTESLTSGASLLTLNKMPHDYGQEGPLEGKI
T1 sequence (Q00653 whole entry, looked up): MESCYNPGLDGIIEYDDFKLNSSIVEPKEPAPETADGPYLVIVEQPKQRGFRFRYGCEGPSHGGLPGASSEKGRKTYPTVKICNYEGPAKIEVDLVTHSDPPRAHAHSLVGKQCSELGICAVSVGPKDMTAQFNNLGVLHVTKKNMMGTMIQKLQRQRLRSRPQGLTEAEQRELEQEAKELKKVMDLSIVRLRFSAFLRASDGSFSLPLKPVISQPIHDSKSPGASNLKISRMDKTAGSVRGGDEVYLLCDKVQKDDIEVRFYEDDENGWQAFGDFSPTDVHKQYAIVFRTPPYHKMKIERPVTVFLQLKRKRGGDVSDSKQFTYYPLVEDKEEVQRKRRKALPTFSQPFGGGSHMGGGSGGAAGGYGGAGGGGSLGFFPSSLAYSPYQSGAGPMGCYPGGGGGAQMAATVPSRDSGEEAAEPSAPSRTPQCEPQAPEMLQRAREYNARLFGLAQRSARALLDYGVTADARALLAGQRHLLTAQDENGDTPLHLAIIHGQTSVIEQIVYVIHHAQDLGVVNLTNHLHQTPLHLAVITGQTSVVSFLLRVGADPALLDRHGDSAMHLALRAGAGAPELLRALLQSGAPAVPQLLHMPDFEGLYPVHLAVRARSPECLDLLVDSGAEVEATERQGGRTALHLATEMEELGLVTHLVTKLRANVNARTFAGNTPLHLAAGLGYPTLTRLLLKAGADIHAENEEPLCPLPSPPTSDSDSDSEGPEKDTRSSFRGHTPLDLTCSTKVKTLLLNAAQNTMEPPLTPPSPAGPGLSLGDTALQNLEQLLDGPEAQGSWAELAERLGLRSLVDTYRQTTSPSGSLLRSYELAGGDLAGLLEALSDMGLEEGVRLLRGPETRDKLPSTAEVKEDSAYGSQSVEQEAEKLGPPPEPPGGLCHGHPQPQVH
T1 sequence (Q04206 whole entry, looked up): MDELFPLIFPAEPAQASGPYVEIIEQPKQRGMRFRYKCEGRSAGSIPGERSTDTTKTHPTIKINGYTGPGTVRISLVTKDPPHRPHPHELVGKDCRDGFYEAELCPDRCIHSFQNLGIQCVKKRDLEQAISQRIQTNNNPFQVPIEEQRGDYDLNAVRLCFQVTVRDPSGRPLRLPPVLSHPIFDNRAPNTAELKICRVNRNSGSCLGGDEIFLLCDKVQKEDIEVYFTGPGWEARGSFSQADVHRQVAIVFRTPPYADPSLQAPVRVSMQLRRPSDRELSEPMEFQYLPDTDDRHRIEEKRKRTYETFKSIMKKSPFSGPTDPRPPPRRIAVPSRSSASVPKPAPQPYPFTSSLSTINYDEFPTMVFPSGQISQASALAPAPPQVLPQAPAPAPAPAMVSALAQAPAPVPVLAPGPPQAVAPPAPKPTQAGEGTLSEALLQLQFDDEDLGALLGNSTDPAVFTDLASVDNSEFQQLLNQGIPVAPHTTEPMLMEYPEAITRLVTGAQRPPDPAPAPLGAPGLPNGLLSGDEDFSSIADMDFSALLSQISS

Compound | pIC100 [1] | IC100 [2]
C=C1C(=O)O[C@@H]2[C@H]3C(CO)=CC(=O)C3=C(C)CC[C@@H]12 | -1.69 | 50 µM
C=C(C)C(=O)O[C@@H]1/C=C(/C=O)CCCC(=C)[C@H](O)[C@H]2OC(=O)C(=C)[C@@H]21 | -0.69 | 5 µM
C=C1C(=O)O[C@H]2C/C(CO)=C\CC/C(COC(=O)C(C)CC)=C\C[C@H]12 (some centres undefined) | -1.69 | 50 µM
C=C1C(=O)O[C@@H]2/C=C(/COC(=O)CC(C)C)CC/C=C(/CO)C(=O)C[C@@H]12 (stereo in doubt; 3) | -1.09 | 12.5 µM
C=C(CO)C(=O)OC/C1=C/C[C@@H]2C(=C)C(=O)O[C@H]2C/C(COC(C)=O)=C\CC1 | -1.69 | 50 µM
C=C(C)C(=O)O[C@@H]1C[C@]2(C)CC[C@@](O)(O2)[C@@H](C)C[C@H]2OC(=O)C(=C)[C@H]12 | -2.3 | 200 µM
C=C1C(=O)C=C2[C@H]1C[C@@H]1C(=C)C(=O)O[C@H]1C[C@@H]2C | -0.69 | 5 µM
C=C(C)C(=O)O[C@H]1C/C(C)=C/C(=O)/C=C(/C)[C@H](O)[C@H]2OC(=O)C(=C)[C@@H]21 | -1 | 10 µM
C=C1C(=O)O[C@H]2C/C(CO)=C\CC/C(COC(=O)C(C)C)=C\C[C@H]12 | -1.69 | 50 µM
C=C(C)C(=O)O[C@H]1[C@H]2C(=C)C(=O)O[C@@H]2/C=C(/C)CC/C=C(/C=O)[C@@H]1O | -1 | 10 µM
C=C(C)C(=O)O[C@H]1C[C@@]2(C)OC(=CC2=O)/C(CO)=C\[C@H]2OC(=O)C(=C)[C@H]12 | -1.3 | 20 µM
C=C1C(=O)O[C@@H]2/C=C(/CO)C3=CC(=O)[C@@](C)(C[C@@H](OC(=O)/C(C)=C/C)[C@@H]12)O3 | -0.69 | 5 µM
C=C1C(=O)O[C@H]2[C@H]1CCC(C)=C1C(=O)[C@H]3O[C@@]3(C)[C@@H]12 | -0.69 | 5 µM
C=C1C(=O)O[C@@H]2/C=C(/COC(=O)C(C)C)CC/C=C(/CO)[C@H](O)C[C@@H]12 | -2 | 100 µM
C=C1C(=O)O[C@H]2C3=C(C(=O)C[C@@H]3C)[C@@H](C)CC[C@@H]12 | -1.3 | 20 µM
C=C1C(=O)O[C@H]2C[C@H](C)C3=CC(=O)[C@H](C)C3C[C@H]12 (some centres undefined) | -1.3 | 20 µM
C=C(C)C(=O)O[C@H]1[C@H]2C(=C)C(=O)O[C@@H]2[C@@H](O)C(=C)CC/C=C(/C=O)[C@@H]1OC(C)=O | -1 | 10 µM
C=C1C(=O)C[C@H]2C(=C)C(=O)O[C@@H]2/C=C(/COC(=O)CC(C)C)CC[C@H]1OC | -1.09 | 12.5 µM
C=C(C)C(=O)O[C@@H]1C[C@@](C)(O)[C@@H]2C(=O)C=C(C)[C@@H]2[C@H]2OC(=O)C(=C)[C@@H]21 | -1.3 | 20 µM
C=C(C)C(=O)O[C@H]1C/C(C)=C\[C@@]2(OC)C=C(C)[C@H](O2)[C@H]2OC(=O)C(=C)[C@@H]21 | -1 | 10 µM
C=C1C(=O)O[C@@H]2[C@H]3C(C)=C(Cl)C(=O)C3=C(C)CC[C@@H]12 | -1.3 | 20 µM

Compound | pIC100 [1] | IC100 [2]
C=C1C(=O)O[C@H]2C/C(CO)=C\CC/C(COC(=O)C(C)C(C)O)=C\C[C@H]12 (some centres undefined) | -1.69 | 50 µM
C=C(C)C(=O)O[C@H]1C[C@@]2(C)OC(=CC2=O)C(=C)[C@@H](O)[C@H]2OC(=O)C(=C)[C@@H]21 | -1 | 10 µM
C=C(C)C(=O)O[C@@H]1C[C@]2(C)CC[C@@](O)(O2)/C(C)=C\[C@H]2OC(=O)C(=C)[C@@H]21 | -1 | 50 µM
C=C1C(=O)O[C@@H]2/C=C(/C)CC/C=C(/C)CC[C@@]12O | -1 | 10 µM
C=C1C(=O)O[C@@H]2/C=C(/CO)C3=CC(=O)[C@@](C)(C[C@H](OC(=O)/C(C)=C/C)[C@@H]12)O3 | -0.69 | 5 µM
C=C1C(=O)O[C@@H]2/C=C(/COC(=O)CC(C)C)CC/C=C(/CO)C(=O)C[C@@H]12 (stereo in doubt; 5) | -1.09 | 12.5 µM
C=C1C(=O)O[C@@H]2[C@H]3C(C)=CC[C@H]3[C@](C)(O)C[C@H](O)[C@@H]12 | -2 | 100 µM
C=C1C(=O)O[C@@H]2C[C@H](C)C3=CC(=O)[C@H](C)[C@@H]3C[C@H]12 | -1.69 | 50 µM
C=C1C(=O)O[C@@H]2/C=C(/C)C3=CC(=O)[C@@](C)(C[C@@H](OC(=O)/C(C)=C\C)[C@@H]12)O3 | -0.39 | 5 µM
C=C1C(=O)O[C@@H]2/C=C(/C)[C@H](OC(C)=O)C/C=C(/C)CC[C@@H]12 | -1.69 | 50 µM
C=C1C(=O)O[C@H]2C[C@]3(C)O[C@@H]3C[C@@H](OC(C)=O)C3=C[C@@H](OC3=O)[C@H]12 | -1 | 10 µM
C=C1C(=O)O[C@@H]2/C=C(/C)[C@]3(O)O[C@@](C)(C[C@@H]3OC)C[C@@H](OC(=O)C(C)C)[C@@H]12 | -2.3 | 200 µM
C=C(CO)C(=O)OC/C1=C/C[C@@H]2C(=C)C(=O)O[C@H]2C/C(CO)=C\CC1 | -1.3 | 20 µM
C=C1C(=O)O[C@@H]2/C=C(/COC(=O)C(C)C)CC/C=C(/CO)C(=O)C[C@@H]12 | -1.09 | 12.5 µM
C=C(C)C(=O)O[C@@H]1/C=C(/C=O)CCC[C@@]2(CO2)[C@H](O)[C@H]2OC(=O)C(=C)[C@@H]21 | -0.69 | 5 µM
C=C1C(=O)O[C@@H]2[C@H]3C(C)=CC(=O)C3=C(C)C[C@@H](OC(=O)[C@]3(C)O[C@@H]3C)[C@@H]12 | -1.3 | 20 µM
C=C(C)C(=O)O[C@H]1[C@H]2C(=C)C(=O)O[C@@H]2/C=C(/COC(C)=O)CC/C=C(/C=O)[C@@H]1O | -0.69 | 5 µM
C=C(C)C(=O)O[C@@H]1/C=C(/C=O)[C@H](OC)CCC(=C)[C@H](O)[C@H]2OC(=O)C(=C)[C@@H]21 | -1 | 10 µM
C=C(C)C(=O)O[C@@H]1C=C(C=O)CCCC(=C)[C@H](O)[C@H]2OC(=O)C(=C)[C@@H]21 | -1 | 10 µM
C=C1C(=O)O[C@@H]2/C=C(/C)CC/C=C(/C)C[C@@H](OC(=O)C=C(CO)CO)[C@@H]12 | -1 | 20 µM
C=C1[C@@H]2[C@H]3OC(=O)C(=C)[C@@H]3CCC(=C)[C@@H]2C[C@@H]1OC(=O)C=C(C)C | -2.3 | 200 µM
